p-CIP stab down = p/CIP protein destabilization; decrease of EGFP signal, % at 10 µM; F442A p/CIP-EGFP cells, EGFP fluorescence, 16 h; Q05BA5; 290,000 tested, 0.01% active;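 active = EGFP signal decrease of at least 30% at 10 µM or well 3 SD below plate mean, unless failing retest; inactive = the rest, including hits failing retest or dose response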
Target sequence (Q05BA5 1-1403): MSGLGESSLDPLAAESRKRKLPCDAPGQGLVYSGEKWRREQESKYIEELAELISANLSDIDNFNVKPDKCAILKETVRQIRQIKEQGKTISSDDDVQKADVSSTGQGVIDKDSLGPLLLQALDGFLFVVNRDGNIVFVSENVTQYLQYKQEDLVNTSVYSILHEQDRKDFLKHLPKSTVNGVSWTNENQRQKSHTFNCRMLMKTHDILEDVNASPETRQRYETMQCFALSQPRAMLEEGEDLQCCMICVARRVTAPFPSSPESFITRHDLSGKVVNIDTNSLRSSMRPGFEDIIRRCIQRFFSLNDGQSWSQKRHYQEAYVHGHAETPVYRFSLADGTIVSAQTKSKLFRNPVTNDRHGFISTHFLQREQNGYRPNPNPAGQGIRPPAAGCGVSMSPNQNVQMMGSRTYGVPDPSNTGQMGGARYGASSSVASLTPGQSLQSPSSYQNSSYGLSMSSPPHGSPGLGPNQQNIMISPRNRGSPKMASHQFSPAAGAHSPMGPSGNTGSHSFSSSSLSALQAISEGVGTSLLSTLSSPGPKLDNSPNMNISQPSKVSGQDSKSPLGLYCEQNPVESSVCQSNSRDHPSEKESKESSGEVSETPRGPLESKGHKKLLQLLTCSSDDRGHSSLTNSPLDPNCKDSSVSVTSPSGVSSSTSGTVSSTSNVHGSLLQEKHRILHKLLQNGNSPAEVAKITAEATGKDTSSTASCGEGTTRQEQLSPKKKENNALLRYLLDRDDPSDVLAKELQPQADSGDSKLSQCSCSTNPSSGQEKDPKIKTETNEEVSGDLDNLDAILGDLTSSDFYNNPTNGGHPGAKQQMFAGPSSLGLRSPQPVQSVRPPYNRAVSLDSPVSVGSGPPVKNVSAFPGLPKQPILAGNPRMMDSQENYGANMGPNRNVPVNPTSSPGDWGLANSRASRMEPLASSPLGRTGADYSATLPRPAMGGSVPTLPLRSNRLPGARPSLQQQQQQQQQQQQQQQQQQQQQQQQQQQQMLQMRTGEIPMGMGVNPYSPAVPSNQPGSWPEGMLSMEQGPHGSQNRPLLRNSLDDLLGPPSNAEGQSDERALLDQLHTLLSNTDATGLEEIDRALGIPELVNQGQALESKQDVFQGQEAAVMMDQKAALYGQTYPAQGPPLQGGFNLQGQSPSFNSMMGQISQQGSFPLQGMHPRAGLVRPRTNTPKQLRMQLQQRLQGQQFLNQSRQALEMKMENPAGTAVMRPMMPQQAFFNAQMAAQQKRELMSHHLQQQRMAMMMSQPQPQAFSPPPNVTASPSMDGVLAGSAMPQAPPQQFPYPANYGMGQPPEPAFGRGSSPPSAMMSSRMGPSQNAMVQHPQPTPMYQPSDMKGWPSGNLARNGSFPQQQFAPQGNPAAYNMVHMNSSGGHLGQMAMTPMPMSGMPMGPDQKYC
T cell modulator = modulates CD8 T cell binding to vesicles | 2C CD8+ T cell-vesicle binding, flow cytometry; active compounds read low | response (vesicle binding), % at 7 µM | 330,000 tested, 0.068% active | AID 2052;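 active = response, share of CD8 T cells binding vesicles, and their 90th percentile fluorescence all below set limits, cut at about 80% in these data, passing the limit was not always enough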;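 also: values below 100% mean blocked vesicle binding to the CD8+ T cells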
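Assay system – 2C mouse CD8+ T cells · Also added – QL9-loaded Drosophila micro-vesicles · Timing – Cell–vesicle co-incubation 1.5 h at 37 °C, staining 20 min on ice · Signal – flow cytometry of vesicle-bound cells · Measure – percent CD8+ FL2 mean versus row control · Controls – Peptide-free naked vesicles (low) and QL9 vesicles with 0.7% DMSO vehicle (high)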
VIM-2 inhibitor = blocks Pseudomonas aeruginosa VIM-2 metallo-beta-lactamase. purified VIM-2, nitrocefin hydrolysis, epi-absorbance fluorescence. inhibition, % at 5.6 µM. 290,000 tested, 0.89% active;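 active = inhibition above the mean of all tested compounds plus 3 SD, cutoff set per screening run, cut at about 7.5% in these data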;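 also: red hydrolysis product quenches plate fluorescence so inhibitors raise well fluorescence; 0% = enzyme with DMSO and 100% = DMSO without enzyme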
SUMO HTRF inh = blocks human SUMOylation mediated by UBC9; 290,000 tested, 0.36% active; inhibition, % at 35 µM; P63279; HTRF SUMOylation assay, SAE1/SAE2 + UBC9, in vitro; in the data active = inhibition above about 50%, passing the limit was not always enough
IMP-1 inh-1 = blocks Pseudomonas aeruginosa IMP-1 metallo-beta-lactamase | 290,000 tested, 0.45% active | inhibition, % at 5.6 µM | purified IMP-1, nitrocefin hydrolysis, epi-absorbance fluorescence;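 active = inhibition above the mean plus 3 SD of all compounds in the same screening run, cut at about 4.5% in these data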;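 also: 0% = IMP-1 with DMSO and 100% = DMSO wells lacking enzyme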
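System: Purified IMP-1 | Read-out basis: Percent enzyme inhibition | Controls: IMP-1 with DMSO as 0%, enzyme-free DMSO as 100% | Replicates: One well per compound | Doses: 5.6 µM nominal single concentration | Detection: Epi-absorbance fluorescence, 480 nm excitation, 530 nm emission | Incubation: 25 °C, 15 min preincubation, 25 min reaction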
CTSL1 counter = cathepsin L1 inhibition, PFM18AAP counter-screen; recombinant F. hepatica cathepsin L1, Z-Leu-Arg-MCA fluorescence; inhibition, % at 5.96 µM; 300,000 tested, 0.49% active;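 active = inhibition above the mean of all tested compounds plus 3 SD, set per screening campaign, cut at about 17% in these data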;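 also: 0% = plate median of test compound wells and 100% = 1 µM Z-Phe-Ala-diazomethylketone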
IMP-1 inh-2 = blocks IMP-1 metallo-beta-lactamase in VIM-2 selectivity screen; shares compounds with VIM-2 inhibitor; purified IMP-1, nitrocefin hydrolysis, epi-absorbance fluorescence; 1,300 tested, under 10 active; inhibition, % at 5.6 µM; call rule not given here;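 also: 0% = enzyme with vehicle and 100% = vehicle without enzyme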
VIM-2 FRET ctr = VIM-2 FRET inhibition, artifact counter-screen; shares compounds with VIM-2 inhibitor; purified VIM-2, CCF2 FRET substrate hydrolysis; inhibition, % at 5.6 µM; 1,300 tested, 23% active;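 active = inhibition above the mean of all tested compounds plus 3 SD, cut at about 19% in these data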;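 also: 0% = VIM-2 plus DMSO and 100% = no enzyme wells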
TEM-1 inh = selectivity counter-screen for VIM-2 inhibitors: E. coli TEM-1 inhibitors; Purified TEM-1, nitrocefin hydrolysis, epi-absorbance fluorescence; shares compounds with VIM-2 inhibitor; AID 1866; inhibition, % at 5.6 µM; 1,300 tested, 3% active;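 active = inhibition above that campaign's mean inhibition plus 3 SD, cut at about 0.46% in these data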;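 also: 0% = TEM-1 with DMSO and 100% = TEM-1 with 100 µM potassium clavulanate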
VIM-2 inh conf = confirmation of P. aeruginosa VIM-2 metallo-beta-lactamase inhibitors | shares compounds with VIM-2 inhibitor | purified VIM-2, nitrocefin hydrolysis, epi-absorbance | inhibition, % at 5.6 µM | 1,300 tested, 96% active;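 active = inhibition of the VIM-2 beta-lactamase enzyme above about 11% from the earlier first-round screen, limit read from the data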;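 also: 0% = VIM-2 with DMSO and 100% = buffer wells without enzyme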
An asterisk follows results filed as active; i = inactive; u = inconclusive; x = no result given. This is a sample that favours compounds with a hit; in the whole collection about 1.9% have one here.

SMILES | p-CIP stab down | T cell modulator | VIM-2 inhibitor | SUMO HTRF inh | IMP-1 inh-1 | CTSL1 counter | IMP-1 inh-2 | VIM-2 FRET ctr | TEM-1 inh | VIM-2 inh conf
COCCCn1c(=N)c(C(=O)NC2CCCCC2)cc2c(=O)n3ccccc3nc21 | 8 | 179 | -1 | 20 | -3 | -3 | x | x | x | x
O=[N+]([O-])c1cc(-c2ccc(/C=N\n3cnnc3)o2)cc([N+](=O)[O-])c1 | 0 | 524 | 54* | 4 | -2 | 6 | -4 | -1 | -7 | 66*
O=C(CCCNC(=O)c1ccc(Cl)cc1)Nc1ccccc1C(F)(F)F | -6 | 215 | 1 | 9 | 1 | 1 | x | x | x | x
CC1(C)CC(NC(=O)COc2ccc3c4c(c(=O)oc3c2)CCCC4)CC(C)(C)N1 | -4 | 613 | 20* | 3 | 2 | 2 | -3 | -2 | -6 | 26*
COc1cc(/C=C(\C#N)C(=O)NCCc2ccccc2)cc(OC)c1O | 9 | 253 | -3 | -2 | -4 | 0 | x | x | x | x
CCCCCCn1cc(C(=O)O)c(=O)c2cc(F)c(N3CCN(C)CC3)cc21 | 2 | 280 | 16* | 4 | 2 | 3 | -1 | 7 | -1 | 19*
Cc1c(C)c2cccnc2c2ncccc12 | x | 338 | x | x | x | x | x | x | x | x
CCCc1cc(=O)[nH]c(SCC(=O)NCC2COc3ccccc3O2)n1 (stereo not given) | x | 219 | x | x | x | x | x | x | x | x
CC1(c2ccccc2)NC(=O)N(CC(=O)N2CCN(S(=O)(=O)c3cccc([N+](=O)[O-])c3)CC2)C1=O (stereo not given) | x | 160 | x | x | x | -2 | x | x | x | x
C[C@H](NC(=O)N1CCn2c1nc1ccccc12)C(=O)NCc1ccc2c(c1)OCO2 | 1 | 487 | 0 | -5 | -2 | -3 | x | x | x | x
O=C(CCn1nc(-c2ccc(Cl)cc2)ccc1=O)N1CCN(c2ccc(F)cc2)CC1 | -7 | 315 | -2 | -8 | -1 | 6 | x | x | x | x
O=C(Nc1ccc2nc(-c3ccco3)c(-c3ccco3)nc2c1)NC1CC1 | 3 | x | -3 | u | 1 | x | x | x | x | x
O=[N+]([O-])c1ccccc1S(=O)(=O)N1CCCC(C(F)(F)F)C1 (stereo not given) | -6 | 304 | 1 | -10 | -1 | 0 | x | x | x | x
COc1ccc(-c2nn3c(-c4ccco4)nnc3s2)cc1OC | -3 | 218 | 54* | 2 | 0 | -2 | -4 | -9 | -12 | 56*
CCN(CC)CCC(=O)Nc1cccc2c1C(=O)c1ccccc1C2=O | -6 | 587 | 33* | 19 | -1 | 0 | -2 | -1 | -9 | 45*
CCN1CCc2c(sc(NC(=O)c3ccc(S(=O)(=O)N4CCOCC4)cc3)c2C(=O)OC)C1 | -6 | 210 | 64* | -3 | -3 | 1 | -2 | -2 | -4 | 77*
CCc1nn(CC(=O)N2CCN(CC)CC2)c(=O)c2cc3sccc3n12 | -3 | 36 | 41* | 5 | 1 | 2 | -3 | 3 | -8 | 50*
CC(=C/C(=O)O)/C=C/c1ccc([N+](=O)[O-])cc1 | -12 | 887 | 14* | 10 | -3 | 2 | -3 | 0 | -5 | 7
C/C(=N\OCC(=O)OCC(=O)N(C)c1ccccc1)c1ccc2c(c1)OCO2 | x | i | x | x | x | x | x | x | x | x
O=C(O)c1ccccc1NS(=O)(=O)c1cccc(-n2sc3ccccc3c2=O)c1 | 3 | 180 | 19* | 15 | -1 | 4 | -3 | -24 | -7 | 17*
Fc1cc(F)c2nc(N3CCCC3)sc2c1 | 17 | 263 | -4 | -14 | -2 | -4 | x | x | x | x
Cc1ccccc1CNCCCSc1ncccn1 | 0 | 183 | 0 | 2 | -1 | 1 | x | x | x | x
COc1ccc(C(C)=O)cc1CC(=O)Nc1ccccc1-c1ccccc1 | -6 | 325 | -2 | -3 | -3 | -1 | x | x | x | x
Cn1c2ccccc2c2nnc(SCCN3CCOCC3)nc21 | 6 | x | 17* | 3 | -2 | x | -3 | 0 | -9 | 23*
Cn1cc(Cl)c(-c2n[nH]c(=S)n2C2CCCCC2)n1 | -6 | 700 | 42* | -5 | 0 | 0 | -3 | 60* | -8 | 43*
SMILES | p-CIP stab down | T cell modulator | VIM-2 inhibitor | SUMO HTRF inh | IMP-1 inh-1 | CTSL1 counter | IMP-1 inh-2 | VIM-2 FRET ctr | TEM-1 inh | VIM-2 inh conf
COc1cccc2oc3ccc(C#CC4(N)CCCCC4)cc3c(=O)c12 | -4 | 661 | 15* | 27 | -1 | -2 | -3 | -2 | -6 | 20*
Clc1cccc(-c2ccc(/C=N/n3cnnc3)o2)c1 | 6 | 243 | 19* | -8 | 1 | 4 | -1 | -3 | 1.9* | 33*
O=C1N=c2ccccc2=C1c1sc(=S)n(NC(=O)c2cccc(O)c2)c1O | 2 | x | 3 | -2 | 0 | x | x | x | x | x
COCCNC(=S)N/N=C(\C)c1ccc(-n2ccnc2)cc1 | -14 | 552 | 67* | 7 | -2 | 7 | 1 | 1 | 0.4* | 82*
Cc1ccc2c(c1)C(=O)c1c(C(=O)O)cccc1-2 | -6 | 242 | 6 | 5 | 2 | -2 | x | x | x | x
O=C(O)CC/C(=C\c1cc([N+](=O)[O-])ccc1Cl)c1nc2ccccc2s1 | 0 | 683 | 21* | 9 | 1 | 5 | -1 | 49* | -1 | 34*
CC(C)C(=O)Nc1nnc(SCC(=O)NCc2cccs2)s1 | 50 | 440 | 14* | 13 | -3 | 7 | -3 | 41* | -5 | 26*
CC(Oc1ccc2c(c1)c1ccnc3c4ccccc4c(=O)n2c13)C(=O)NCCN1CCOCC1 (stereo not given) | 0 | 225 | 27* | 46 | -2 | 6 | -2 | -8 | -8 | 36*
COC(=O)N/N=C/c1c[nH]c2ccccc12 | -1 | 196 | 3 | 10 | 0 | -3 | x | x | x | x
CCNC(=O)NC(=O)CSc1ccc(S(=O)(=O)N2CCCCC2)cn1 | x | 306 | x | x | x | x | x | x | x | x
Cc1nc(NCCCn2ccnc2)c2oc3ccccc3c2n1 | -15 | 417 | 76* | 26 | 1 | 1 | -2 | -8 | -6 | 83*
COc1ccc(CCn2c(SCCN3CCCCC3)nc3ccccc3c2=O)cc1OC | -15 | 153 | 75* | 6 | -3 | -1 | -2 | 0 | -5 | 84*
CN1CCN(Cc2cc(COCc3ccccc3)c3cccnc3c2O)CC1 | -8 | 687 | 12* | -31 | -2 | 2 | -3 | 33* | -5 | 33*
CN1C(=O)/C(=C2\SC(N3CCCCCC3)=NC2=O)c2ccccc21 | -1 | 416 | 13* | -7 | -3 | 0 | -4 | -7 | -9 | 26*

Screening results as filed in PubChem BioAssay.
